Assay results reported in ChEMBL document CHEMBL1125823, “2-Phenylindole-linked [2-(aminoalkyl)pyridine]dichloroplatinum(II): complexes with a selective action on estrogen receptor positive mammary tumors” (1991).

Assays:
[1] = molecular target: T1, Estrogen receptor (Mus musculus) (UniProt O08537+P19785); test: Anti-uterotrophic effect in mice as relative uterine weight(mg) at 250 ug; format: functional
How it was run: (§1)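 Immature mice received the compound sc per animal on three consecutive days, alone or with 0.4 µg estrone per animal per day. Uteri were taken 24 h after the last injection, Bouin-fixed, dried at 100 °C for 24 h and weighed. Relative uterus weight = dry weight (mg)/body weight (g) × 100; mean of 6-10 animals ± SD; Mann-Whitney U test.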
Target sequence in this assay (P19785 whole entry, looked up, chain 1 of 2): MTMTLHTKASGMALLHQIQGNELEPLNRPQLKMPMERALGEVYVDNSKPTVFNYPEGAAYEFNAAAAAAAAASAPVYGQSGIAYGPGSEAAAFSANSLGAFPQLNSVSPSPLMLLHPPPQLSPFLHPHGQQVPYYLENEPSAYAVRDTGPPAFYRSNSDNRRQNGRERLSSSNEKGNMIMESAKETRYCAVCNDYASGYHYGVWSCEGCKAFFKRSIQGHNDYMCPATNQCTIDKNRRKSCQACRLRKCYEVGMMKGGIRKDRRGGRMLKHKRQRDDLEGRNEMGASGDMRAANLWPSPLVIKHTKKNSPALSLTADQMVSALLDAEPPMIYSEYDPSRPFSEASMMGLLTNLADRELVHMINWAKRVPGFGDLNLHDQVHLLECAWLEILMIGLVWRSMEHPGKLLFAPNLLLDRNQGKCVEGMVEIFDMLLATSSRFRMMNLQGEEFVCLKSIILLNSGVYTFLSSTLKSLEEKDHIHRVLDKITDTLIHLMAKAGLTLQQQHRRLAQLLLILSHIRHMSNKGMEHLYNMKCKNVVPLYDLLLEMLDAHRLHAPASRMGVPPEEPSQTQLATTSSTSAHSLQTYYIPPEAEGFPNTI
Target sequence in this assay (O08537 whole entry, looked up, chain 2 of 2): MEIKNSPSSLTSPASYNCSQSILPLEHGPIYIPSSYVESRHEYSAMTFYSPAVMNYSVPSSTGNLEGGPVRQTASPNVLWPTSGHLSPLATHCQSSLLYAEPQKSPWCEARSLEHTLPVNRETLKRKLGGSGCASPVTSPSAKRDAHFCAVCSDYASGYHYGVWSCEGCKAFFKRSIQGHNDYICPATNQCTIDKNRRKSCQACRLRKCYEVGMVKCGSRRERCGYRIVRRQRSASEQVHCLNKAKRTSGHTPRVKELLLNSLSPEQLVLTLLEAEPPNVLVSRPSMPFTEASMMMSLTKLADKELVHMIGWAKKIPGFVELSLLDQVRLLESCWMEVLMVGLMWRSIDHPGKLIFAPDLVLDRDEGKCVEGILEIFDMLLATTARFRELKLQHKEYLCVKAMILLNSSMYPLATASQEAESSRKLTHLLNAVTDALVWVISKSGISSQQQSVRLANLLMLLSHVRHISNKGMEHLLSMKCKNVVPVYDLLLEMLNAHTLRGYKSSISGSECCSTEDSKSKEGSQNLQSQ

MCF7 [2] = test: Effect on Estrogen receptor positive MCF-7 human breast cancer cell proliferation at 5x10E-6M (control = 62.3+/-8.8); format: functional
How it was run: (§2)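 MCF-7 cells were kept in MEM with 5% charcoal-treated newborn calf serum and phenol red for 2 weeks, then about 2×10^4 cells were plated per well. Compounds in 0.1% DMF were added 2 days later and renewed on day 4; DMF alone served as control. Coulter cell counts were taken on day 5; mean of six dishes ± SD; % T/C.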

MCF7 [3] = test: Effect on Estrogen receptor positive MCF-7 human breast cancer cell proliferation at 1x10E-6M; format: functional; how it was run: as §2
[4] = molecular target: T1, Estrogen receptor (Mus musculus); test: Uterotrophic effect in mice as relative uterine weight(mg) at 25 ug (control = 14.6+/-2.7); format: functional, tissue-based
How it was run: (§3)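 Immature mice dosed sc per animal on three consecutive days; vehicle controls. Killed and weighed 24 h after last injection; uteri fixed in Bouin solution 2 h, washed with alcoholic LiCl, dried at 100 °C for 24 h. Relative uterus weight = uterine dry weight (mg)/body weight (g) × 100; mean of 6-10 animals ± SD.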
Target sequence in this assay (P19785 whole entry, looked up, chain 1 of 2): as the sequence (P19785 whole entry, looked up, chain 1 of 2) above
Target sequence in this assay (O08537 whole entry, looked up, chain 2 of 2): as the sequence (O08537 whole entry, looked up, chain 2 of 2) above

[5] = molecular target: T1, Estrogen receptor (Mus musculus); test: Percent inhibition of estrone stimulated uterotrophic effect in mice at 250 ug; format: functional
How it was run: (§4)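 Immature mice given test compound per animal sc on three consecutive days together with 0.4 μg estrone/animal/day. Killed 24 h after last injection; uteri fixed in Bouin, dried 100 °C 24 h and weighed. Inhibition = 100 − [(W_S,T − W_V)/(W_S − W_V) × 100] using relative uterus weights; 6-10 animals; Wilcoxon-Mann-Whitney U test.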
Target sequence in this assay (P19785 whole entry, looked up, chain 1 of 2): as the sequence (P19785 whole entry, looked up, chain 1 of 2) above
Target sequence in this assay (O08537 whole entry, looked up, chain 2 of 2): as the sequence (O08537 whole entry, looked up, chain 2 of 2) above

[6] = molecular target: T1, Estrogen receptor (Mus musculus); test: Uterotrophic effect in mice as relative uterine weight(mg) at 250 ug (control = 14.6+/-2.7); format: functional, tissue-based; how it was run: as §3
Target sequence in this assay (P19785 whole entry, looked up, chain 1 of 2): as the sequence (P19785 whole entry, looked up, chain 1 of 2) above
Target sequence in this assay (O08537 whole entry, looked up, chain 2 of 2): as the sequence (O08537 whole entry, looked up, chain 2 of 2) above

MCF7 [7] = test: Effect on [3H]thymidine incorporation into estrogen receptor positive MCF-7 human breast cancer cells at 1x10E-6M (control = 43.4+/-1.8); format: functional
How it was run: (§5)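 MCF-7 cells were grown in MEM with charcoal-treated 5% newborn calf serum and phenol red, then treated with compounds in 0.1% DMF (renewed on day 4) alongside DMF controls. They were labeled 3 days later with 1 µCi [³H]thymidine per well for 2 h, and incorporated radioactivity per dish was measured; mean of six dishes ± SD; % T/C.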

MCF7 [8] = test: Effect on Estrogen receptor positive MCF-7 human breast cancer cell proliferation at 5x10E-6M; format: functional; how it was run: as §2
MCF7 [9] = test: Effect on [3H]thymidine incorporation into estrogen receptor positive MCF-7 human breast cancer cells at 5x10E-6M; format: functional
How it was run: (§6)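 MCF-7 cells in improved MEM with glutamine, gentamycin and 5% newborn calf serum, switched to charcoal-treated serum two weeks ahead; phenol red present; 37 °C, 5% CO2. About 2×10^4 cells plated per well; compound in 0.1% DMF added 2 days later, renewed on day 4; labelled 3 days later with 1 μCi [3H]thymidine per well for 2 h; cpm/dish, mean of six dishes ± SD.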

MCF7 [10] = test: Effect on [3H]thymidine incorporation into estrogen receptor positive MCF-7 human breast cancer cells at 5x10E-6M (control = 43.4+/-1.8); format: functional; how it was run: as §6
MCF7 [11] = test: Effect on Estrogen receptor positive MCF-7 human breast cancer cell proliferation at 1x10E-6M (control = 62.3+/-8.8); format: functional; how it was run: as §2
MCF7 [12] = test: Effect on [3H]thymidine incorporation into estrogen receptor positive MCF-7 human breast cancer cells at 1x10E-6M; format: functional; how it was run: as §5
[13] = molecular target: T1, Estrogen receptor (Mus musculus); test: Anti-uterotrophic effect in hormone-dependent transplant MXT bearing mice as relative uterine weight in treated and control mice at 20 mg (control=100+/-24); format: functional
Target sequence in this assay (P19785 whole entry, looked up, chain 1 of 2): as the sequence (P19785 whole entry, looked up, chain 1 of 2) above
Target sequence in this assay (O08537 whole entry, looked up, chain 2 of 2): as the sequence (O08537 whole entry, looked up, chain 2 of 2) above

Mus musculus [14] = organism: Mus musculus; test: Antitumor activity in hormone-dependent transplant MXT mammary tumor bearing mice at 20 mg (control=197+/-130); format: functional, organism-based
MCF7 [15] = test: Effect on Estrogen receptor positive MCF-7 human breast cancer cell proliferation at 1x10E-6M (control = 62.7+/-8.8); format: functional; how it was run: as §2
[16] = molecular target: T1, Estrogen receptor (Mus musculus); test: Uterotrophic effect in mice as relative uterine weight(mg) at 250 ug (control = 14.5+/-2.1); format: functional, tissue-based; how it was run: as §3
Target sequence in this assay (P19785 whole entry, looked up, chain 1 of 2): as the sequence (P19785 whole entry, looked up, chain 1 of 2) above
Target sequence in this assay (O08537 whole entry, looked up, chain 2 of 2): as the sequence (O08537 whole entry, looked up, chain 2 of 2) above

Mus musculus [17] = organism: Mus musculus; test: Relative tumor weight in treated compared to control mice bearing hormone-dependent transplanted MXT mammary tumors at 20 mg; format: functional, organism-based
MCF7 [18] = test: Effect on Estrogen receptor positive MCF-7 human breast cancer cell proliferation at 5x10E-7M (control = 62.7+/-8.8); format: functional; how it was run: as §2
MCF7 [19] = test: Effect on [3H]thymidine incorporation into estrogen receptor positive MCF-7 human breast cancer cells at 5x10E-6M (control = 48.6+/-3.6); format: functional; how it was run: as §6
MCF7 [20] = test: Effect on [3H]thymidine incorporation into estrogen receptor positive MCF-7 human breast cancer cells at 5x10E-7M (control=48.6+/-3.6); format: functional, cell-based; how it was run: as §6
MCF7 [21] = test: Effect on [3H]thymidine incorporation into estrogen receptor positive MCF-7 human breast cancer cells at 1x10E-6M (control = 48.6+/-3.6); format: functional; how it was run: as §5
MCF7 [22] = test: Effect on Estrogen receptor positive MCF-7 human breast cancer cell proliferation at 5x10E-6M (control = 62.7+/-8.8); format: functional; how it was run: as §2
[23] = molecular target: T1, Estrogen receptor (Mus musculus); test: Uterotrophic effect in mice as relative uterine weight(mg) at 25 ug (control = 14.5+/-2.1); format: functional, tissue-based; how it was run: as §3
MCF7 [24] = test: Effect on Estrogen receptor positive MCF-7 human breast cancer cell proliferation at 5x10E-7M; format: functional; how it was run: as §2
MCF7 [25] = test: Effect on [3H]thymidine incorporation into estrogen receptor positive MCF-7 human breast cancer cells at 1*10^-6 M (control = 28.2+/-3.0); format: functional; how it was run: as §5
[26] = molecular target: T1, Estrogen receptor (Mus musculus); test: Uterotrophic effect in mice as relative uterine weight(mg) at 15 ug (control = 12.3+/-3.7); format: functional, tissue-based; how it was run: as §3
Target sequence in this assay (O08537 whole entry, looked up): as the sequence (O08537 whole entry, looked up, chain 2 of 2) above
Target sequence in this assay (P19785 whole entry, looked up): as the sequence (P19785 whole entry, looked up, chain 1 of 2) above

[27] = molecular target: T1, Estrogen receptor (Mus musculus); test: Anti-uterotrophic effect in mice as relative uterine weight(mg) at 15 ug; format: functional; how it was run: as §1
Target sequence in this assay (O08537 whole entry, looked up): as the sequence (O08537 whole entry, looked up, chain 2 of 2) above
Target sequence in this assay (P19785 whole entry, looked up): as the sequence (P19785 whole entry, looked up, chain 1 of 2) above

[28] = molecular target: T1, Estrogen receptor (Mus musculus); test: Anti-uterotrophic effect in mice as relative uterine weight(mg) at 150 ug; format: functional; how it was run: as §1
Target sequence in this assay (O08537 whole entry, looked up): as the sequence (O08537 whole entry, looked up, chain 2 of 2) above
Target sequence in this assay (P19785 whole entry, looked up): as the sequence (P19785 whole entry, looked up, chain 1 of 2) above

[29] = molecular target: T1, Estrogen receptor (Mus musculus); test: Percent inhibition of estrone stimulated uterotrophic effect in mice at 150 ug; format: functional; how it was run: as §4
Target sequence in this assay (O08537 whole entry, looked up): as the sequence (O08537 whole entry, looked up, chain 2 of 2) above
Target sequence in this assay (P19785 whole entry, looked up): as the sequence (P19785 whole entry, looked up, chain 1 of 2) above

MCF7 [30] = test: Effect on Estrogen receptor positive MCF-7 human breast cancer cell proliferation at 5x10E-6M (control = 66.9+/-7.0); format: functional; how it was run: as §2
MCF7 [31] = test: Effect on Estrogen receptor positive MCF-7 human breast cancer cell proliferation at 1x10E-6M (control = 66.9+/-7.0); format: functional; how it was run: as §2
[32] = molecular target: T1, Estrogen receptor (Mus musculus); test: Uterotrophic effect in mice as relative uterine weight(mg) at 150 ug (control = 12.3+/-3.7); format: functional, tissue-based; how it was run: as §3
Target sequence in this assay (O08537 whole entry, looked up): as the sequence (O08537 whole entry, looked up, chain 2 of 2) above
Target sequence in this assay (P19785 whole entry, looked up): as the sequence (P19785 whole entry, looked up, chain 1 of 2) above

[33] = molecular target: T1, Estrogen receptor (Mus musculus); test: Percent inhibition of estrone stimulated uterotrophic effect in mice at 15 ug; format: functional; how it was run: as §4
Target sequence in this assay (O08537 whole entry, looked up): as the sequence (O08537 whole entry, looked up, chain 2 of 2) above
Target sequence in this assay (P19785 whole entry, looked up): as the sequence (P19785 whole entry, looked up, chain 1 of 2) above

MCF7 [34] = test: Effect on [3H]thymidine incorporation into estrogen receptor positive MCF-7 human breast cancer cells at 5x10E-6M (control = 28.2+/-3.0); format: functional; how it was run: as §6
[35] = molecular target: T1, Estrogen receptor (Mus musculus); test: Uterotrophic effect in mice as relative uterine weight(mg) at 25 ug (control = 12.3+/-3.7); format: functional, tissue-based; how it was run: as §3
[36] = molecular target: T1, Estrogen receptor (Mus musculus); test: Uterotrophic effect in mice as relative uterine weight(mg) at 250 ug (control = 12.3+/-3.7); format: functional, tissue-based; how it was run: as §3
Mus musculus [37] = organism: Mus musculus; test: Relative tumor weight in treated compared to control mice bearing hormone-dependent transplanted MXT mammary tumors at 8.8mg; format: functional
Mus musculus [38] = organism: Mus musculus; test: Anti-tumor activity in hormone-dependent transplant MXT mammary tumor bearing mice at 8.8 mg (control=388+/-269); format: functional

For “[5-hydroxy-3-methyl-2-(4-hydroxyphenyl)-1-[omega-[(2-pyridylmethyl)amino]butyl]indole]dichloroplatinum (II) complex”, the Relative uterus weight [1] was 51.8 mg, the Cell no/dish (MCF7 [2]) was 489000 and the T/C (MCF7 [3]) was 89%. For the same molecule, the Relative uterus weight [4] was 21.5 mg, the inhibition [5] was 5% and the Relative uterus weight [6] was 14.8 mg. It also gave an Activity (MCF7 [7]) of 38400, a T/C (MCF7 [8]) of 79% and a T/C (MCF7 [9]) of 68%. For the same molecule, the Activity (MCF7 [10]) was 29500, the Cell no/dish (MCF7 [11]) was 554000 and the T/C (MCF7 [12]) was 88%.
“[5-hydroxy-2-(4-hydroxyphenyl)-1-[omega-[(2-pyridylmethyl)amino]hexyl]indole]dichloroplatinum (II) complex” was tested, and the Relative uterus weight [1] was 52.7 mg, the T/C [13] was 103% and the Tumor weight (Mus musculus [14]) was 80 mg. For the same molecule, the T/C (MCF7 [3]) was 64%, the Cell no/dish (MCF7 [15]) was 401000 and the Relative uterus weight [16] was 16.3 mg. For the same molecule, the T/C (Mus musculus [17]) was 40%, the Cell no/dish (MCF7 [18]) was 482000 and the Activity (MCF7 [19]) was 16700. For the same molecule, the [3H] thymidine cpm/dish (MCF7 [20]) was 33400, the Activity (MCF7 [21]) was 27500 and the Cell no/dish (MCF7 [22]) was 345000. It also gave a T/C (MCF7 [8]) of 55%, a T/C (MCF7 [9]) of 34% and a T/C (MCF7 [12]) of 57%. It also gave a Relative uterus weight [23] of 12.7 mg and a T/C (MCF7 [24]) of 77%.
Work on `Cc1c(-c2ccc(O)cc2)n(CCCCCNCc2ccccn2)c2ccc(O)cc12` yielded a T/C (MCF7 [3]) of 64%, an Activity (MCF7 [25]) of 21600 and a Relative uterus weight [26] of 16.4 mg. It also gave a Relative uterus weight [27] of 42.6 mg, a Relative uterus weight [28] of 44 mg and an inhibition [29] of 5%. The Cell no/dish (MCF7 [30]) was 287000, the Cell no/dish (MCF7 [31]) was 430000 and the Relative uterus weight [32] was 13.3 mg. For the same molecule, the inhibition [33] was 9%, the T/C (MCF7 [8]) was 43% and the T/C (MCF7 [9]) was 67%. The T/C (MCF7 [12]) was 76% and the Activity (MCF7 [34]) was 18900.
Molecule “[5-hydroxy-3-methyl-2-(4-hydroxyphenyl)-1-[omega-[(2-pyridylmethyl)amino]pentyl]indole]dichloroplatinum (II) complex” has a Relative uterus weight [1] of 46.6 mg, a T/C (MCF7 [3]) of 101% and an Activity (MCF7 [25]) of 16900. It also gave a Cell no/dish (MCF7 [30]) of 571000, a Cell no/dish (MCF7 [31]) of 674000 and a Relative uterus weight [35] of 16.3 mg. It also gave a T/C (MCF7 [8]) of 85%, a T/C (MCF7 [9]) of 54% and a T/C (MCF7 [12]) of 60%. The Relative uterus weight [36] was 22.1 mg and the Activity (MCF7 [34]) was 15200.
`CC/C(=C(\c1ccccc1)c1ccc(OCCN(C)C)cc1)c1ccccc1` [TAMOXIFEN] showed a T/C (Mus musculus [37]) of 29% and a Tumor weight (Mus musculus [38]) of 114 mg.
